Results: ChEMBL document CHEMBL3352552, “Total synthesis and antibacterial testing of the A54556 cyclic acyldepsipeptides isolated from Streptomyces hawaiiensis” (J Nat Prod, 2014)
≈ marks a conversion by molar mass, not a printed value. Calls of active or inactive are those of the source. The calls are words filed in the database; no cut-off is given here. Where a SMILES comes first, the peptide text is derived from it. Bridges are numbered along the chain shown (N, C = ends). [ ]: non-standard residue; d: D form. The star is where a group is joined. Octatrienoyl(2E,4E,6E) = C/C=C/C=C/C=C/C(=O)*; Hexadienoyl(2E,4E) = C/C=C/C=C/C(=O)*; Pro(4R-Me) = C[C@H]1CN[C@H](C(=O)O)C1; NMeA = CN[C@@H](C)C(=O)O; X1 = CCC/C=C/C=C/C(=O)*

Columns and labels:
Streptococcus pneumoniae = experiment: Antibacterial activity against Streptococcus pneumoniae ATCC 49619 incubated for 16 to 18 hrs by broth microdilution method; format: functional
How it was run: (§1)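 Colonies pre-grown 16−18 h at 37 °C in moist 5% CO₂ (Staph. aureus on LB agar; the others on GC agar with 1% IsoVitaleX), then diluted in BHI + 1% IsoVitaleX. Inoculum set by OD (600 nm Staph. aureus and S. pneumoniae; 550 nm N. meningitidis) to give ∼5 × 10⁵ cfu/mL per well. Twofold dilutions run 128–0.0625 μg/mL final. DMSO-only and medium blanks were included, with three independent plates, incubated 16−18 h at 37 °C in 5% CO₂.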

[1] = target: ATP-dependent Clp protease proteolytic subunit (Escherichia coli (strain K12)) (UniProt P0A6G7); experiment: Activation of Escherichia coli ClpP assessed as degradation of casein-FITC substrate at 5 uM fluorescence-based biochemical assay
Chain of ATP-dependent Clp protease proteolytic subunit (Escherichia coli (strain K12)) (P0A6G7 whole entry): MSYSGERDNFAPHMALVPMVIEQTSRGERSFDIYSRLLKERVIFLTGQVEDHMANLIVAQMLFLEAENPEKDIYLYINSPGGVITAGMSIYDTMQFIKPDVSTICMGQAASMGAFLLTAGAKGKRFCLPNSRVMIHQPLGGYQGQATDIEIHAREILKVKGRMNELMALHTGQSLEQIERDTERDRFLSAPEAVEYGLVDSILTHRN

Neisseria meningitidis = experiment: Antibacterial activity against Neisseria meningitidis H44/76 incubated for 16 to 18 hrs by broth microdilution method; format: functional; how it was run: as §1
Staphylococcus aureus = experiment: Antibacterial activity against Staphylococcus aureus ATCC 29213 incubated for 16 to 18 hrs by broth microdilution method; format: functional; how it was run: as §1
[2] = target: ATP-dependent Clp protease proteolytic subunit (Escherichia coli (strain K12), UniProt P0A6G7); experiment: Activation of Escherichia coli ClpP by ITC method
Chain of ATP-dependent Clp protease proteolytic subunit (P0A6G7 whole entry): as above

| SMILES | MIC (Streptococcus pneumoniae) | Activity [1] | MIC (Neisseria meningitidis) | MIC (Staphylococcus aureus) | Kd [2] |
| --- | --- | --- | --- | --- | --- |
| CN[C@H](CC(C)C)C(=O)N[C@H]1C(=O)N[C@@H](CC(N)=O)C(=O)N[C@H]2C(=O)N[C@H]3C(=O)N[C@H](C(=O)N[C@H](C(=O)O)c4cc(O)cc(O)c4-c4cc3ccc4O)[C@H](O)c3ccc(c(Cl)c3)Oc3cc2cc(c3O[C@@H]2O[C@H](CO)[C@@H](O)[C@H](O)[C@H]2O[C@H]2C[C@](C)(N)[C@H](O)[C@H](C)O2)Oc2ccc(cc2Cl)[C@H]1O [VANCOMYCIN] | 2 µg/mL (≈ 1.38 µM) | – | – | – | – |
| C/C=C/C=C/C(=O)N[C@@H](Cc1ccccc1)C(=O)N[C@H]1COC(=O)[C@@H]2CCCN2C(=O)[C@H](C)NC(=O)[C@H](C)N(C)C(=O)[C@@H]2CCCN2C1=O ({Hexadienoyl(2E,4E)}-FSP[NMeA]AP; ester 2-C) | 0.25 µg/mL (≈ 0.368 µM) | inactive | 4 µg/mL (≈ 5.89 µM) | 16 µg/mL (≈ 23.6 µM) | – |
| C/C=C/C=C/C=C/C(=O)N[C@@H](Cc1ccccc1)C(=O)N[C@H]1COC(=O)[C@@H]2CCCN2C(=O)[C@H](C)NC(=O)[C@H](C)N(C)C(=O)[C@@H]2CCCN2C1=O ({Octatrienoyl(2E,4E,6E)}-FSP[NMeA]AP; ester 2-C) | 0.5 µg/mL (≈ 0.709 µM) | Active | 0.5 µg/mL (≈ 0.709 µM) | 16 µg/mL (≈ 22.7 µM) | 700 nM |
| C[C@@H]1C[C@H]2C(=O)OC[C@H](NC(=O)[C@H](Cc3ccccc3)NC(=O)/C=C/C=C/CO)C(=O)N3CCC[C@H]3C(=O)N(C)[C@@H](C)C(=O)N[C@@H](C)C(=O)N2C1 (stereo in doubt) | 0.25 µg/mL (≈ 0.353 µM) | inactive | 64 µg/mL (≈ 90.3 µM) | 128 µg/mL (≈ 181 µM) | – |
| NC[C@@H]1O[C@@H](O[C@H]2[C@H](O)[C@@H](O[C@H]3O[C@H](CO)[C@@H](O)[C@H](N)[C@H]3O)[C@H](N)C[C@@H]2N)[C@@H](O)[C@H](O)[C@H]1O [KANAMYCIN A] | – | – | 64 µg/mL (≈ 132 µM) | – | – |
| C/C=C/C=C/C(=O)N[C@@H](Cc1ccccc1)C(=O)N[C@H]1COC(=O)[C@@H]2C[C@@H](C)CN2C(=O)[C@H](C)NC(=O)[C@H](C)N(C)C(=O)[C@@H]2CCCN2C1=O ({Hexadienoyl(2E,4E)}-FSP[NMeA]A[Pro(4R-Me)]; ester 2-C) | 0.125 µg/mL (≈ 0.18 µM) | inactive | 2 µg/mL (≈ 2.89 µM) | 4 µg/mL (≈ 5.77 µM) | – |
| C/C=C/C=C/C=C/C(=O)N[C@@H](Cc1ccccc1)C(=O)N[C@H]1COC(=O)[C@@H]2C[C@@H](C)CN2C(=O)[C@H](C)NC(=O)[C@H](C)N(C)C(=O)[C@@H]2CCCN2C1=O ({Octatrienoyl(2E,4E,6E)}-FSP[NMeA]A[Pro(4R-Me)]; ester 2-C) | < 0.0625 µg/mL | Active | 0.125 µg/mL (≈ 0.174 µM) | 4 µg/mL (≈ 5.56 µM) | 300 nM |
| CCC/C=C/C=C/C(=O)N[C@@H](Cc1ccccc1)C(=O)N[C@H]1COC(=O)[C@@H]2C[C@@H](C)CN2C(=O)[C@H](C)NC(=O)[C@H](C)N(C)C(=O)[C@@H]2CCCN2C1=O (X1-FSP[NMeA]A[Pro(4R-Me)]; ester 2-C) | < 0.0625 µg/mL | Active | < 0.0625 µg/mL | 0.5 µg/mL (≈ 0.694 µM) | – |
